The list is not random: actives were taken first. Their share in the collection is about 1.8%.
NPY1 pot ag: potentiators or agonists of human neuropeptide Y receptor Y1 | NPY-Y1 expressing cells, potentiator/agonist activation | activation, % at 3.6 µM | hit rate 0.37% among 220,000; in the data active = activation above about 33%, passing the limit was not always enough;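 note: cells stimulated with NPY at EC10 then isoproterenol at EC100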
Target sequence (P25929 whole entry, looked up): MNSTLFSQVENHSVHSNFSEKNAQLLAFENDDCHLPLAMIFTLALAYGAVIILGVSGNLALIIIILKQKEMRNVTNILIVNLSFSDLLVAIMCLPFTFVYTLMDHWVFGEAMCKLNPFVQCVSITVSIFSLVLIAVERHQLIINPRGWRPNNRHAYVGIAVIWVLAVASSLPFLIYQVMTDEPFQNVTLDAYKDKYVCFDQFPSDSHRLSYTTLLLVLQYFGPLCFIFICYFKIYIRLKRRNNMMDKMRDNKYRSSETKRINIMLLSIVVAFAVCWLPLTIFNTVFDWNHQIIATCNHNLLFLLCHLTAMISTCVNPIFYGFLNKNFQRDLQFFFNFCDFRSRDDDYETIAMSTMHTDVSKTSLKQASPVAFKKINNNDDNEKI
NPY Y2 blocker: NPY-Y2 (human) receptor antagonism; hit rate 0.99% among 140,000; NPY-Y2 expressing cells, antagonist mode; inhibition, % at 2.7 µM; P49146; in the data active = inhibition above about 17%
Target sequence (P49146 whole entry, looked up): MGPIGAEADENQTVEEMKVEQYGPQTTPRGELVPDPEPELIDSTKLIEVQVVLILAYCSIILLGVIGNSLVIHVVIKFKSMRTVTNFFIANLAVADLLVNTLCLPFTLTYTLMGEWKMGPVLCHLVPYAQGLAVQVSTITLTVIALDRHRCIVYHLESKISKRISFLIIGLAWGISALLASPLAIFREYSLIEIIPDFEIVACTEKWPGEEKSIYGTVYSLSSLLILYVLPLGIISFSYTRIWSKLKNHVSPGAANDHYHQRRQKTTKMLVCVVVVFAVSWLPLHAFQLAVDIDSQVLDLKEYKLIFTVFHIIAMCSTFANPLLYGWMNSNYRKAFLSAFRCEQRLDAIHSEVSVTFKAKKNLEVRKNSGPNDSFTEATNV
NPY Y1 blocker: blocks the human neuropeptide Y Y1 receptor; inhibition, % at 3.6 µM; HEK293-CNG Y1 cells, membrane potential fluorescence; NPY at EC95, then isoproterenol; AID 1040; P25929; hit rate 1% among 200,000;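 active = inhibition above the campaign mean inhibition of all tested compounds plus 3 SD, cut at about 20% in these data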
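Material: HEK293 cells co-expressing NPY Y1 receptor and cyclic-nucleotide gated channel. Timing: compound incubation 1 h at room temperature, readout 45 min post-stimulation. Signal: fluorescence, membrane potential probe.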
NPY-Y2 PAM-ag: potentiators or agonists of human neuropeptide Y receptor Y2; P49146; cells expressing NPY-Y2, potentiator/agonist read-out; activation, % at 3.6 µM; hit rate 0.45% among 220,000; AID 1359; in the data active = activation above about 27%;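 note: cells stimulated with NPY near EC25 plus isoproterenol at EC100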
NPY-Y1 pot conf: human NPY-Y1 potentiation or agonism, confirmation; shares compounds with NPY1 pot ag; activation, % at 3.6 µM; AID 1546; hit rate 20% among 280; cell-based NPY-Y1 potentiator/agonist assay; in the data active = activation above about 45%;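 note: cells challenged with NPY at its EC10 plus isoproterenol stimulus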
NPY-Y2 counter: potentiates or activates NPY-Y2, counter-screen for NPY-Y1 hits; hit rate 20% among 280; AID 1649; shares compounds with NPY1 pot ag; HEK293-CNG cells, membrane-potential fluorescence (FLIPR), 1536-well; activation, % at 3.6 µM; in the data active = activation above about 33%
NPY-Y1 ag: activates human NPY-Y1, counter-screen for NPY-Y1 potentiators; shares compounds with NPY1 pot ag; HEK293 Y1-CNGC, membrane potential fluorescence, agonist mode; activation, % at 3.6 µM; hit rate 50% among 280; AID 1697;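 active = percent activation above the mean of DMSO-only control wells plus 3 SD of those wells, cut at about 18% in these data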;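 note: cells challenged with isoproterenol plus Ro 20-1724 with no NPY in test wells; Y1 agonism lowers isoproterenol-driven cAMP and reduces probe fluorescence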
NPY-Y2 ag: activates human NPY-Y2, counter-screen for NPY-Y1 hits; activation, % at 3.6 µM; HEK293 Y2-CNGC, membrane potential fluorescence, agonist mode; hit rate 67% among 280; shares compounds with NPY1 pot ag; AID 1698;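 active = activation above the solvent-only control wells' mean plus 3 SD, cut at about 11% in these data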;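 note: agonism lowers cAMP so well fluorescence drops in active wells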
CNGC inh 2: CNG channel inhibition, counter-screen for NPY-Y1 potentiators; shares compounds with NPY1 pot ag; HEK293-CNG parental, isoproterenol cAMP, membrane potential fluorescence; inhibition, % at 3.6 µM; hit rate 42% among 280; AID 1704;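 active = inhibition above the mean of stimulated solvent-only control wells plus 3 SD, cut at about 22% in these data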
Large screens that a line does not name were inactive (follow-up assays come after a bar, where shown).

CC1=C(C)/C(=N\OS(=O)(=O)c2ccccc2)C=CC1=O	NPY1 pot ag 69.7 | NPY-Y1 pot conf inactive | NPY-Y2 counter inactive | NPY-Y1 ag inactive | NPY-Y2 ag 12.8 | CNGC inh 2 inactive
CC(=O)N1CCN(c2ccc(NC(=O)c3ccc(N4CCCC4)c([N+](=O)[O-])c3)cc2Cl)CC1	none
O=c1[nH]c(Cc2cccs2)nc2scc(-c3ccc(Cl)cc3)c12	NPY1 pot ag 66 (no result: NPY Y2 blocker, NPY Y1 blocker) | NPY-Y1 pot conf inactive | NPY-Y2 counter inactive | NPY-Y1 ag 36 | NPY-Y2 ag 33 | CNGC inh 2 44
CC(Oc1cc(C(F)(F)F)cc(C(F)(F)F)c1)C(=O)NC(N)=O (centres undefined)	NPY1 pot ag 49 | NPY-Y1 pot conf 46 | NPY-Y2 counter inactive | NPY-Y1 ag 34 | NPY-Y2 ag 32 | CNGC inh 2 36
COc1ccc(/C=N/Nc2nc(N3CCCC3)nc(N3CCCC3)n2)cc1	none
CN(C)Cc1c(O)ccc2oc(Cc3ccccc3)cc12	NPY1 pot ag 53 | NPY-Y1 pot conf inactive | NPY-Y2 counter inactive | NPY-Y1 ag 21 | NPY-Y2 ag 26 | CNGC inh 2 inactive
N#C/C(=C(/O)c1ccc([N+](=O)[O-])s1)c1nc2ccccc2[nH]1	NPY1 pot ag 48 (no result: NPY Y2 blocker, NPY Y1 blocker) | NPY-Y1 pot conf inactive | NPY-Y2 counter inactive | NPY-Y1 ag inactive | NPY-Y2 ag 28 | CNGC inh 2 inactive
CS(=O)(=O)Nc1ccccc1C(=O)O	none
CCCCc1ccc(-c2nc(NC(=O)C3C4CCC(O4)C3C(=O)O)sc2C)cc1 (centres undefined)	none
OCCC1CN(CC#Cc2ccccc2)CCN1C1CCCC1 (centres undefined)	NPY1 pot ag 101.7 (no result: NPY Y2 blocker) | NPY-Y1 pot conf inactive | NPY-Y2 counter inactive | NPY-Y1 ag inactive | NPY-Y2 ag inactive | CNGC inh 2 inactive
O=C1CCC2S/C(=C/Nc3ccc(C(F)(F)F)cc3)C(=O)N12 (centres undefined)	NPY1 pot ag 39 (no result: NPY Y2 blocker) | NPY-Y1 pot conf inactive | NPY-Y2 counter inactive | NPY-Y1 ag 22 | NPY-Y2 ag 25 | CNGC inh 2 30
CCCCCCOC(=O)C(C#N)c1nc2ccccc2nc1N1CCN(CC)CC1 (centres undefined)	none
CC(C)Cn1c(N)c(C(=O)COC(=O)c2cnc(Cl)c(Cl)c2)c(=O)n(C)c1=O	NPY1 pot ag 42 (no result: NPY Y2 blocker) | NPY-Y1 pot conf inactive | NPY-Y2 counter 42 | NPY-Y1 ag 33 | NPY-Y2 ag 24 | CNGC inh 2 inactive
COc1cc(/C=N/NC(=O)C(Cc2c[nH]c3ccccc23)NC(=O)OCC(C)C)cc([N+](=O)[O-])c1OCc1ccccc1 (centres undefined)	NPY1 pot ag 39 (no result: NPY Y2 blocker) | NPY-Y1 pot conf inactive | NPY-Y2 counter inactive | NPY-Y1 ag 24 | NPY-Y2 ag 38 | CNGC inh 2 25
N/C(=N\OC(=O)/C=C/c1ccccc1)c1ccccc1	NPY1 pot ag 105 | NPY-Y1 pot conf inactive | NPY-Y2 counter inactive | NPY-Y1 ag inactive | NPY-Y2 ag inactive | CNGC inh 2 inactive
O=C(N/N=C/c1c[nH]c2ccc(Br)cc12)C1CC1	NPY1 pot ag 58 (no result: NPY Y2 blocker, NPY Y1 blocker) | NPY-Y1 pot conf inactive | NPY-Y2 counter 34 | NPY-Y1 ag 50 | NPY-Y2 ag 43 | CNGC inh 2 47
CCOC(=O)CSc1nc(=O)n2ccccc2n1	NPY1 pot ag 68 (no result: NPY Y2 blocker) | NPY-Y1 pot conf inactive | NPY-Y2 counter inactive | NPY-Y1 ag inactive | NPY-Y2 ag inactive | CNGC inh 2 inactive
COc1cc(CNCCCN2CCOCC2)c(Br)cc1OCC(=O)Nc1ccccc1C	none (no result: NPY Y2 blocker)
Cc1nn(C)c(C)c1Nc1ccc(N2C(=O)C3CC=CCC3C2=O)cc1[N+](=O)[O-] (centres undefined)	none (no result: NPY Y2 blocker)
COC(=O)CSc1ccc(S(=O)(=O)N2CCCCCC2)cc1[N+](=O)[O-]	NPY1 pot ag 60 (no result: NPY Y2 blocker) | NPY-Y1 pot conf 121 | NPY-Y2 counter 100 | NPY-Y1 ag 108 | NPY-Y2 ag 104 | CNGC inh 2 99
CC1N(C)c2cc(NC(=O)c3ccco3)c(P(=O)(Nc3ccc([N+](=O)[O-])cc3)N3CCOCC3)cc2C1(C)C (centres undefined)	NPY1 pot ag 37 (no result: NPY Y2 blocker) | NPY-Y1 pot conf inactive | NPY-Y2 counter inactive | NPY-Y1 ag inactive | NPY-Y2 ag 29 | CNGC inh 2 24
CCOC(=O)/C(C#N)=C/C1=C(N2CCCC2)CC(C)(CC)OC1 (centres undefined)	none
O=C(CN1c2ccccc2Sc2ccccc21)NNC(=S)Nc1ccc(Cl)cc1	none (no result: NPY Y2 blocker, NPY Y1 blocker)
Cc1ccc(S(=O)(=O)Nc2ccc(Oc3cccnc3)nc2)cc1	none (no result: NPY Y2 blocker, NPY Y1 blocker)
Cn1c(NC(=O)Cc2cccc3ccccc23)cc(=O)n(C)c1=O	none (no result: NPY Y2 blocker)
COC(=O)CNC(=O)CN1C(=O)N(c2cccc(Cl)c2)C(N(O)C(=O)Nc2cccc(Cl)c2)C1(C)C (centres undefined)	NPY1 pot ag 49 | NPY-Y1 pot conf 46 | NPY-Y2 counter inactive | NPY-Y1 ag 32 | NPY-Y2 ag 31 | CNGC inh 2 32
O=C(O)c1ccc(Cn2c(SCc3cc(=O)n4cc(Br)ccc4n3)nc3ccsc3c2=O)cc1	none (no result: NPY Y2 blocker)
O=C1NC(Cc2c[nH]c3ccccc23)C(=O)N1Cc1ccc(CN2C(=O)NC(Cc3c[nH]c4ccccc34)C2=O)cc1 (centres undefined)	none (no result: NPY Y2 blocker)
COc1ccc(N(C)S(=O)(=O)c2cccc(C(=O)Nc3nnc(C4CC4)s3)c2)cc1	NPY1 pot ag 38 (no result: NPY Y2 blocker) | NPY-Y1 pot conf inactive | NPY-Y2 counter inactive | NPY-Y1 ag 41 | NPY-Y2 ag 20 | CNGC inh 2 40
Cc1cc(OC(F)F)ccc1NC(=O)Nc1ccc([N+](=O)[O-])cc1	NPY1 pot ag 58.9 | NPY-Y1 pot conf inactive | NPY-Y2 counter inactive | NPY-Y1 ag 25.0 | NPY-Y2 ag 28.4 | CNGC inh 2 30.6
O=C(CCC1CC(=O)Nc2ccccc21)NCc1ccc(F)cc1 (centres undefined)	NPY1 pot ag 67.7 | NPY-Y1 pot conf inactive | NPY-Y2 counter inactive | NPY-Y1 ag inactive | NPY-Y2 ag inactive | CNGC inh 2 inactive
COc1ccc(N2CCN(C(=O)c3cccc(Br)c3)CC2)c([N+](=O)[O-])c1	none (no result: NPY Y2 blocker)
Cc1cc(C)cc(OCC(O)CN2CCN(Cc3ccc4c(c3)OCO4)CC2)c1 (centres undefined)	NPY1 pot ag 50 (no result: NPY Y2 blocker) | NPY-Y1 pot conf inactive | NPY-Y2 counter inactive | NPY-Y1 ag inactive | NPY-Y2 ag inactive | CNGC inh 2 inactive
CC(C)(C)C(=O)NCCc1nc2ccccc2n1CC(=O)c1ccc(Cl)cc1	none
Cc1cccc(N(C(=O)c2snc(C(N)=O)c2N)C(C)C(=O)NCC2CCCO2)c1 (centres undefined)	none (no result: NPY Y2 blocker)
CCOc1ccccc1NC(=O)C1C2C=CC(O2)C1C(=O)O (centres undefined)	NPY1 pot ag 57 | NPY-Y1 pot conf inactive | NPY-Y2 counter inactive | NPY-Y1 ag inactive | NPY-Y2 ag inactive | CNGC inh 2 inactive

Compound activity from PubChem BioAssay.
